B2AR ag: agonists of human beta-2 adrenergic receptor inducing internalization; Am2.2-beta2AR cells, FAP receptor internalization, flow cytometry; P07550; 0.43% of 340,000 active; AID 504454; response, % (no concentration beside the values);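 active means response above a set limit, near 3 SD of response in nonfluorescent compounds, cut at about 42% in these data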
ATG4B inh: ATG4B (human) cysteine protease inhibition; Q9Y4P1; ATG4B cleavage of LC3-PLA2, NBD-HPC fluorescence, 1 h; inhibition, % at 8.33 µM; 0.51% of 340,000 active; AID 504462; in the data active means inhibition above about 40%
MEKK2wt PB1 HTS: raises or lowers MEK5 binding to wildtype human MEKK2 PB1 domain | Q9Y2U5 | bead flow cytometry, Alexa488-MEK5 binding to MEKK2 WT; actives lie on both sides | binding response (% of control), % at 10 µM | 1.1% of 290,000 active; in the data active means binding response below about 67% or above about 130%
MEKK2 mut-MEK5: signal of MEK5 binding to mutant human MEKK2 PB1 domain. bead flow cytometry, Alexa488-MEK5 binding to MEKK2 mutant. percent response, % at 10 µM. 0.35% of 290,000 active. AID 1530; in the data active means percent response above about 24%, passing the limit was not always enough
Dynein transport: dynein cargo transport inhibition | 3617.4 mouse cells, GR-EGFP nuclear translocation imaging; test concentration mostly 20 µM; stimulated with dexamethasone, 1 µM; hits give low values | AID 1381 | z-score, hits read low | 0.47% of 220,000 active;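 active means plate z-score of nuclear minus cytoplasmic receptor signal below a set negative limit, without overly bright fluorescence or cell loss, cut at about -3.5 in these data, passing the limit was not always enough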;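 further: z-score of nuclear minus cytoplasmic ring GR-EGFP intensity difference per well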
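Buffer or medium: tet-free medium with charcoal-stripped serum / Also added: dexamethasone agonist, 1.0 µM final, for 30 min / Timing: induction 48 h, compound 1 h, agonist 30 min / Measured by: high-content fluorescence imaging after fixation / Read-out: nuclear-to-cytoplasmic GR-EGFP distribution per well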
MEKK3 PB1 HTS: raises or lowers MEK5 binding to the human MEKK3 PB1 domain. Q99759. bead-based flow cytometry, Alexa488-MEK5 binding to MEKK3; actives lie on both sides; 0 = blocked by unlabeled MEK5, 100 = vehicle. binding response (% of control), % at 10 µM. 1.4% of 290,000 active. AID 1529;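 active means binding response more than 3 SD above or below the average of its plate-row segment, actives on both sides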;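 further: Alexa488 bead fluorescence after subtracting the streptavidin-only scavenger bead signal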
Target sequence (Q99759 whole entry, looked up, the tested form may be a part): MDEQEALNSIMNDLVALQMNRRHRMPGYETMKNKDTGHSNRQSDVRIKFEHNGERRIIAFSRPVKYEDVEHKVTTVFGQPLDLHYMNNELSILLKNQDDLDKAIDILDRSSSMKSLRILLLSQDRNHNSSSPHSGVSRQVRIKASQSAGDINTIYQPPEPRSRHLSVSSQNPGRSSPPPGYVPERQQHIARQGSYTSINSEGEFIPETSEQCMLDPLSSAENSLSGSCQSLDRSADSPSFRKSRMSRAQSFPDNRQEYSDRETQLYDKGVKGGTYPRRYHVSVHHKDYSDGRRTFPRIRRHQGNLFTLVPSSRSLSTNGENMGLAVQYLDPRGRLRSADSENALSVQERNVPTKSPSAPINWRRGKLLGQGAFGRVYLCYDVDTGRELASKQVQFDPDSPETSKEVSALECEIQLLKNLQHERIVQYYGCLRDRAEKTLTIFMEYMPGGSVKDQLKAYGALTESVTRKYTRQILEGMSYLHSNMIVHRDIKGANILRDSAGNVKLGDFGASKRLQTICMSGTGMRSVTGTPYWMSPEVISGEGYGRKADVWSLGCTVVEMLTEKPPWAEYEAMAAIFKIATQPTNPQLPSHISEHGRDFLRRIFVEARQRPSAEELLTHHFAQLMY
ATG4B confirm: confirmation of human ATG4B inhibitors; ATG4B protease fluorescent substrate cleavage assay; inhibition, % at 8.33 µM; 92% of 320 active; AID 504757; shares compounds with ATG4B inh; in the data active means inhibition above about 39%
PLA2 counter: inhibits human PLA2, flagging false ATG4B inhibitors; shares compounds with ATG4B inh; purified PLA2, NBD-C6-HPC fluorescence, 45 min; inhibition, % at 8.33 µM; 66% of 1,600 active; in the data active means inhibition above about 50%
Of the large screens only hits and unclear results are named; the others gave an inactive call (follow-up assays come after a bar, where shown). Sampled rows, rich in hits. Any-hit rate of the full collection: about 2.9%.

COc1cccc(CCC2C(=O)CCCC2=O)c1	none (no result: MEKK2wt PB1 HTS, MEKK2 mut-MEK5, Dynein transport, MEKK3 PB1 HTS)
c1cncc(-c2nc(NCCCN3CCOCC3)c3c4c(sc3n2)CCC4)c1	ATG4B inh 40 | PLA2 counter 57
CCc1ccc(CNc2ccc3c(c2)ncn3C(C)(C)C)cc1	none (no result: Dynein transport)
C/C(=C/CCC(C)C1CCC2(C)C3CCC4C(C)(C)C(=O)CCC4(C)C3=CCC12C)C(=O)O (stereo not drawn)	none (no result: B2AR ag, ATG4B inh)
COC(=O)c1cc(NC(=O)c2ccccc2F)cc(C(=O)OC)c1	none
Cc1cccc(-n2ncc3c(N4CCCC4)ncnc32)c1	none
CC(C)c1ccc(NC2CCCN(C(=O)c3ccc(N4CCOCC4)cc3)C2)cc1 (stereo not drawn)	ATG4B inh 77 (no result: Dynein transport) | PLA2 counter 82
N#Cc1cn(Cc2cccc(Cl)c2)c2ccccc12	none
Cc1cc(C)nc(Nc2ccc(Cl)cc2C)n1	none (no result: Dynein transport)
CC1=CC(=O)C(C(C)C)=C/C1=C(\c1cc(C(C)C)c(OP(=O)(O)O)cc1C)c1ccccc1C(=O)O	none (no result: Dynein transport)
Cc1cccc(C(=O)Nc2sc(-c3ccccc3)cc2C(=O)O)c1	ATG4B inh 68 | PLA2 counter 75
Cc1nc(SCC(=O)NCc2ccco2)c2c(C)c(C)sc2n1	none
Cc1ccsc1C(=O)NCCC(c1ccccc1)c1ccccc1	ATG4B inh 41 | PLA2 counter inactive
O=C(O)c1coc2ccccc12	none (no result: B2AR ag)
Cc1cccc(-n2c(SCc3ccc(C#N)cc3)nnc2-c2c[nH]c3ccccc23)c1	ATG4B inh 51 | PLA2 counter 59
N#Cc1c(NC(=S)NC(=O)c2ccccc2)sc2c1CCC2	none
CCOC(=O)Cc1c[nH]c2ccc([N+](=O)[O-])cc12	none (no result: MEKK2wt PB1 HTS, MEKK2 mut-MEK5, Dynein transport, MEKK3 PB1 HTS)
Cc1c(Cl)c([N+](=O)[O-])nn1Cc1ccc(C(=O)Nc2ccc(Cl)cn2)o1	ATG4B inh 46 | ATG4B confirm 64 | PLA2 counter inactive
CC(C)c1ccc(NC2CCCN(C(=O)c3cc(C(C)C)nc(N)n3)C2)cc1 (stereo not drawn)	ATG4B inh 75 (no result: Dynein transport) | PLA2 counter 77
O=C(NC(=S)Nc1sc2c(c1C(=O)O)CCCC2)c1ccccc1	ATG4B inh 52 (no result: Dynein transport) | PLA2 counter 62
COC(=O)c1ccc(C2C(Oc3ccccc3)C(=O)N2CCc2ccc(F)cc2)cc1 (stereo not drawn)	none
Cc1c(NC(=O)c2ccccc2NC(=O)c2ccccc2)cccc1C(=O)O	none (no result: Dynein transport)
Cc1nc2ncnn2c(C)c1Cc1cccc(C(F)(F)F)c1	none
Nc1nonc1C(=O)NCCN=Cc1cc(Cc2ccccc2)cc(Br)c1O	ATG4B inh 86 (no result: MEKK2wt PB1 HTS, MEKK2 mut-MEK5, MEKK3 PB1 HTS) | PLA2 counter 72
CCCCCCCCCCCCCCCC[N+](C)(C)CCN(Cc1ccc(OC)cc1)c1ncccn1	ATG4B inh 67 (no result: MEKK2wt PB1 HTS, MEKK2 mut-MEK5, Dynein transport, MEKK3 PB1 HTS) | PLA2 counter 61
O=C(c1ccc(Cl)cc1)c1oc2ccccc2c1CS(=O)c1ccccc1 (stereo not drawn)	ATG4B inh 54 | PLA2 counter 59
Cc1ccc(C(=O)COC(=O)c2cccc([N+](=O)[O-])c2)s1	none (no result: MEKK2wt PB1 HTS, MEKK2 mut-MEK5, Dynein transport, MEKK3 PB1 HTS)
Cc1ccc(CS(=O)Cc2ccc(C(=O)NCc3ccccc3Br)o2)cc1 (stereo not drawn)	ATG4B inh 63 (no result: Dynein transport) | PLA2 counter 69
COc1cccc(-c2ccc3ncnc(NCc4cccc(C)c4)c3c2)c1	ATG4B inh 40 (no result: MEKK2wt PB1 HTS, MEKK2 mut-MEK5, Dynein transport, MEKK3 PB1 HTS) | PLA2 counter inactive
COCCOc1ccc(C(F)(F)F)cc1NC(=O)COC(=O)Cc1c[nH]c2ccccc12	none (no result: MEKK2wt PB1 HTS, MEKK2 mut-MEK5, Dynein transport, MEKK3 PB1 HTS)
Cc1nn(-c2ccccc2)c(Cl)c1C(=O)NNC(=O)c1ccccc1O	none (no result: MEKK2wt PB1 HTS, MEKK2 mut-MEK5, Dynein transport, MEKK3 PB1 HTS)
COc1ccc([C@H]2CC(=O)C=C(c3ccccc3-c3ccccc3)C2)cc1	ATG4B inh 42 (no result: MEKK2wt PB1 HTS, MEKK2 mut-MEK5, Dynein transport, MEKK3 PB1 HTS) | PLA2 counter 58
OCCC1CN(Cc2cnc(N3CCOCC3)s2)CCN1C1CCCC1 (stereo not drawn)	none
O=C(NCCSCc1ccco1)Nc1cc(Cl)cc(Cl)c1	ATG4B inh 46 | PLA2 counter 62
C(=C\c1nccc2c1[nH]c1ccccc12)/c1ccccc1	none
Cc1cccc(NC(=O)CSCC(=O)Nc2cccc3ncccc23)c1	none (no result: MEKK2wt PB1 HTS, MEKK2 mut-MEK5, Dynein transport, MEKK3 PB1 HTS)
COc1ccccc1CN(C)CC(=O)Nc1ccccc1-c1ccccc1	none
NC(=O)CSc1nc2cc(Cl)ccc2c(=O)n1C1CCCCC1	none (no result: Dynein transport)
COc1ccccc1N1CCN(C2CCCN(C(=O)c3cccc(-c4ccco4)c3)C2)CC1 (stereo not drawn)	none (no result: Dynein transport)
CC(Sc1ncnc2sc(-c3ccccc3)cc12)C(N)=O (stereo not drawn)	ATG4B inh 48 (no result: Dynein transport) | PLA2 counter 62
CC(C)c1ccc(NC2CCCN(C(=O)CC3CCCC3)C2)cc1 (stereo not drawn)	ATG4B inh 87 (no result: Dynein transport) | PLA2 counter 89
O=C(CCSCc1cccc(Cl)c1)NCCc1ccc(Cl)cc1	ATG4B inh 44 | PLA2 counter inactive
Cc1ccnc(NC(=O)CNC(=O)Cc2cccc3ccccc23)c1	none (no result: MEKK2wt PB1 HTS, MEKK2 mut-MEK5, Dynein transport, MEKK3 PB1 HTS)
O=C(/C=C/N1CCOCC1)c1cc2ccccc2o1	ATG4B inh 65 | PLA2 counter inactive
CC(C)(C)NC(=O)NC(=O)COC(=O)c1cc[n+]([O-])cc1	none
CC1CCc2c(sc(Nc3nc4c(F)cccc4s3)c2C(N)=O)C1 (stereo not drawn)	ATG4B inh 41 | PLA2 counter inactive
Cc1c(NC(=O)c2ccccc2NC(=O)COc2ccccc2)cccc1C(=O)O	ATG4B inh 40 (no result: Dynein transport) | PLA2 counter inactive
CCOC(=O)CN(C)C(=O)C1CCCN1C(=O)OC(C)(C)C (stereo not drawn)	none (no result: Dynein transport)
Cc1nn(Cc2c(Cl)cccc2Cl)c(C)c1NC(=O)CCCn1nc([N+](=O)[O-])c(Cl)c1C	ATG4B inh 46 | ATG4B confirm 70 | PLA2 counter inactive
Cc1c(Cl)c([N+](=O)[O-])nn1CCCC(=O)Nc1cccc(Cl)c1	ATG4B inh 75 | PLA2 counter 78
S=C(NCCc1ccccc1)NCc1cccc(Cl)c1	ATG4B inh 84 (no result: Dynein transport) | PLA2 counter 90
CSCc1c(C(=O)N2CCCc3ccccc32)oc2ccccc12	ATG4B inh 61 (no result: MEKK2wt PB1 HTS, MEKK2 mut-MEK5, Dynein transport, MEKK3 PB1 HTS) | PLA2 counter 78
CN1/C(=C\C(=S)NC(=O)c2ccccc2Cl)C(C)(C)c2ccccc21	ATG4B inh 49, MEKK2wt PB1 HTS 1.0 | PLA2 counter inactive
